In brackets after ≈: the same amount, converted by molar mass.
Assays:
Type in all cases: functional
Trichophyton benhamiae = assay: In vitro antifungal activity against Trichophyton asteroides
Summary of the method: (§1)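 Broth microdilution MIC in Sabouraud's glucose broth; final inocula 1 × 10^5 cells/mL (yeast) or 1 × 10^5 conidia/mL (mold and dermatophyte).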

Candida albicans [1] = assay: In vitro antifungal activity against Candida albicans; settings: Candida albicans; read-out: MIC; summary of the method: as §1
Candida albicans [2] = assay: Minimum effective concentration for inhibition of pseudomycelium formation in Candida albicans; settings: for minimal effective concentration: Candida albicans, read-out: MEC
Summary of the method: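 C. albicans KE-2 (clinical isolate) at a final 1 × 10^6 yeast cells/mL in EMEM with 20% calf serum; compounds diluted by the same microtiter system as for MICs. After incubation, wells were Giemsa-stained (5% in phosphate buffer) and read by microscope. MEC is the lowest concentration preventing typical pseudomycelium formation.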

Aspergillus fumigatus = assay: In vitro antifungal activity against Aspergillus fumigatus; settings: Aspergillus fumigatus; read-out: MIC; summary of the method: as §1
[3] = Trichophyton benhamiae, read-out: MIC

Row | MIC (Trichophyton benhamiae; [3]) | MIC (Candida albicans [1]) | MIC (Aspergillus fumigatus) | MIC (Trichophyton benhamiae) | Structure (SMILES) | minimal effective concentration (Candida albicans [2]) | MEC (Candida albicans [2])
1 | 3.1 µg/mL (≈ 7.31 µM) | 100 µg/mL (≈ 236 µM) | > 100 µg/mL |  | Fc1ccc([C@H]2OC(=S)O[C@]2(Cn2cncn2)c2ccc(Cl)cc2Cl)cc1 | 10 µg/mL | 
2 | 0.2 µg/mL (≈ 0.532 µM) | > 100 µg/mL | 12.5 µg/mL (≈ 33.2 µM) |  | Clc1ccc([C@H]2OCO[C@]2(Cn2cncn2)c2ccccc2)c(Cl)c1 | 0.63 µg/mL | 
3 | 0.8 µg/mL (≈ 2.43 µM) | > 100 µg/mL | > 100 µg/mL |  | OC(c1ccccc1Cl)C(O)(Cn1cncn1)c1ccccc1 (stereo unspecified) | > 20 µg/mL | 
4 | 1.6 µg/mL (≈ 4.97 µM) | > 100 µg/mL | > 100 µg/mL |  | CCC[C@H]1OC(=O)O[C@]1(Cn1cncn1)c1ccc(Cl)cc1 | 0.31 µg/mL | 
5 | 25 µg/mL (≈ 84.6 µM) | > 100 µg/mL | > 100 µg/mL |  | OC(c1ccccc1)C(O)(Cn1cncn1)c1ccccc1 (stereo unspecified) | > 20 µg/mL | 
6 | > 100 µg/mL | > 100 µg/mL | > 100 µg/mL |  | O=C(c1ccccn1)C(O)(Cn1cncn1)c1ccccn1 (stereo unspecified) | > 20 µg/mL | 
7 | 0.1 µg/mL (≈ 0.264 µM) | > 100 µg/mL | > 100 µg/mL |  | O=C(c1ccc(F)cc1)C(O)(Cn1ccnc1)c1ccc(Cl)cc1Cl (stereo unspecified) | 1.25 µg/mL | 
8 |  |  |  | 0.1 µg/mL (≈ 0.235 µM) | O=C1O[C@H](c2ccc(Cl)cc2)[C@](Cn2cncn2)(c2ccc(Cl)cc2Cl)O1 |  | 0.08 µg/mL
9 | 0.4 µg/mL (≈ 1.03 µM) | > 100 µg/mL | > 100 µg/mL |  | O=C1O[C@H](c2ccc(Cl)cc2Cl)[C@@](Cn2cncn2)(c2ccccc2)O1 | 1.25 µg/mL | 
10 | > 100 µg/mL | > 100 µg/mL | > 100 µg/mL |  | OC(Cc1ccc(Cl)cc1)(c1ccc(F)cc1)C(O)(Cn1cncn1)c1ccc(Cl)cc1 (stereo unspecified) | 20 µg/mL | 
11 | 0.8 µg/mL (≈ 2.05 µM) | 50 µg/mL (≈ 128 µM) | > 100 µg/mL |  | O=C1O[C@H](c2ccc(Cl)cc2)[C@@](Cn2cncn2)(c2ccc(Cl)cc2)O1 | 1.25 µg/mL | 
12 | 0.2 µg/mL (≈ 0.621 µM) | 100 µg/mL (≈ 311 µM) | > 100 µg/mL |  | CCCCCC(O)(Cn1cncn1)C(=O)c1ccc(Cl)cc1 (stereo unspecified) | 0.63 µg/mL | 
13 | 1.6 µg/mL (≈ 4.83 µM) | > 100 µg/mL | > 100 µg/mL |  | OC(c1ccc(F)cc1)C(O)(Cn1cncn1)c1ccc(F)cc1 (stereo unspecified) | 10 µg/mL | 
14 | 0.1 µg/mL (≈ 0.251 µM) | 100 µg/mL (≈ 251 µM) | > 100 µg/mL |  | OC(c1ccc(Cl)cc1Cl)C(O)(Cn1cncn1)c1ccc(Cl)cc1 (stereo unspecified) | 0.31 µg/mL | 
15 | 0.2 µg/mL (≈ 0.476 µM) | > 100 µg/mL | > 100 µg/mL |  | CCCCC(O)(c1ccccc1)C(O)(Cn1cncn1)c1ccc(Cl)cc1Cl (stereo unspecified) | 2.5 µg/mL | 
16 | 0.79 µg/mL (≈ 2.4 µM) | 100 µg/mL (≈ 304 µM) | > 100 µg/mL |  | O=C(c1ccc(F)cc1)C(O)(Cn1cncn1)c1ccc(F)cc1 (stereo unspecified) | 10 µg/mL | 
17 | 0.8 µg/mL (≈ 2.6 µM) | > 100 µg/mL | > 100 µg/mL |  | CC(C)CC(O)(Cn1cncn1)C(=O)c1ccc(Cl)cc1 (stereo unspecified) | 0.31 µg/mL | 
18 | 0.4 µg/mL (≈ 1.3 µM) | > 100 µg/mL | 100 µg/mL (≈ 325 µM) |  | CC(C)[C@H]1OCO[C@@]1(Cn1cncn1)c1ccc(Cl)cc1 | 0.04 µg/mL | 
19 | 0.1 µg/mL (≈ 0.254 µM) | > 100 µg/mL | > 100 µg/mL |  | Fc1ccc([C@H]2OCO[C@]2(Cn2cncn2)c2ccc(Cl)cc2Cl)cc1 | 0.31 µg/mL | 
20 | 6.3 µg/mL (≈ 25.5 µM) | > 100 µg/mL | > 100 µg/mL |  | CC(C)(O)C(O)(Cn1cncn1)c1ccccc1 (stereo unspecified) | > 20 µg/mL | 
21 | 3.13 µg/mL (≈ 8.64 µM) | > 100 µg/mL | > 100 µg/mL |  | O=C(c1cccc(Cl)c1)C(O)(Cn1cncn1)c1cccc(Cl)c1 (stereo unspecified) | > 20 µg/mL | 
22 | 6.3 µg/mL (≈ 16.1 µM) | 100 µg/mL (≈ 256 µM) | > 100 µg/mL |  | O=C1O[C@H](c2cccc(Cl)c2)[C@@](Cn2cncn2)(c2cccc(Cl)c2)O1 | > 20 µg/mL | 
23 | 0.2 µg/mL (≈ 0.556 µM) | > 100 µg/mL | > 100 µg/mL |  | Fc1ccc([C@H]2OCO[C@]2(Cn2cncn2)c2ccc(Cl)cc2)cc1 | 0.63 µg/mL | 
24 | 3.1 µg/mL (≈ 8.68 µM) | > 100 µg/mL | > 100 µg/mL |  | O=C1O[C@H](c2ccc(F)cc2)[C@@](Cn2cncn2)(c2ccc(F)cc2)O1 | 2.5 µg/mL | 
25 | 1.6 µg/mL (≈ 4.97 µM) | > 100 µg/mL | > 100 µg/mL |  | CC(C)[C@H]1OC(=O)O[C@]1(Cn1cncn1)c1ccc(Cl)cc1 | 0.31 µg/mL | 
26 | 0.1 µg/mL (≈ 0.242 µM) | 100 µg/mL (≈ 242 µM) | 50 µg/mL (≈ 121 µM) |  | CC(O)(c1ccc(Cl)cc1Cl)C(O)(Cn1cncn1)c1ccc(Cl)cc1 (stereo unspecified) | 1.25 µg/mL | 
27 | 12.5 µg/mL (≈ 35.4 µM) | > 100 µg/mL | > 100 µg/mL |  | COc1ccc(C(=O)C(O)(Cn2cncn2)c2ccc(OC)cc2)cc1 (stereo unspecified) | > 20 µg/mL | 
